# What was measured:
# [1] = tested on: Epidermal growth factor receptor (Homo sapiens), P00533 [L861Q]; test: Competitive binding affinity to EGFR L861Q mutant (unknown origin) at 10 uM in presence of ATP relative to control
# Method in brief: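 In vitro ATP-site competition binding assay, part of profiling against a diverse panel of 128 kinases. Each compound was tested at a single concentration of 10 µM. Kinome selectivity was summarized as S15 selectivity scores.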
# [2] = target: Serine/threonine-protein kinase MRCK gamma (Homo sapiens) (UniProt Q6DT37); test: Competitive binding affinity to DMPK2 (unknown origin) at 10 uM in presence of ATP relative to control
# Chain of Serine/threonine-protein kinase MRCK gamma (Homo sapiens) (Q6DT37 whole entry): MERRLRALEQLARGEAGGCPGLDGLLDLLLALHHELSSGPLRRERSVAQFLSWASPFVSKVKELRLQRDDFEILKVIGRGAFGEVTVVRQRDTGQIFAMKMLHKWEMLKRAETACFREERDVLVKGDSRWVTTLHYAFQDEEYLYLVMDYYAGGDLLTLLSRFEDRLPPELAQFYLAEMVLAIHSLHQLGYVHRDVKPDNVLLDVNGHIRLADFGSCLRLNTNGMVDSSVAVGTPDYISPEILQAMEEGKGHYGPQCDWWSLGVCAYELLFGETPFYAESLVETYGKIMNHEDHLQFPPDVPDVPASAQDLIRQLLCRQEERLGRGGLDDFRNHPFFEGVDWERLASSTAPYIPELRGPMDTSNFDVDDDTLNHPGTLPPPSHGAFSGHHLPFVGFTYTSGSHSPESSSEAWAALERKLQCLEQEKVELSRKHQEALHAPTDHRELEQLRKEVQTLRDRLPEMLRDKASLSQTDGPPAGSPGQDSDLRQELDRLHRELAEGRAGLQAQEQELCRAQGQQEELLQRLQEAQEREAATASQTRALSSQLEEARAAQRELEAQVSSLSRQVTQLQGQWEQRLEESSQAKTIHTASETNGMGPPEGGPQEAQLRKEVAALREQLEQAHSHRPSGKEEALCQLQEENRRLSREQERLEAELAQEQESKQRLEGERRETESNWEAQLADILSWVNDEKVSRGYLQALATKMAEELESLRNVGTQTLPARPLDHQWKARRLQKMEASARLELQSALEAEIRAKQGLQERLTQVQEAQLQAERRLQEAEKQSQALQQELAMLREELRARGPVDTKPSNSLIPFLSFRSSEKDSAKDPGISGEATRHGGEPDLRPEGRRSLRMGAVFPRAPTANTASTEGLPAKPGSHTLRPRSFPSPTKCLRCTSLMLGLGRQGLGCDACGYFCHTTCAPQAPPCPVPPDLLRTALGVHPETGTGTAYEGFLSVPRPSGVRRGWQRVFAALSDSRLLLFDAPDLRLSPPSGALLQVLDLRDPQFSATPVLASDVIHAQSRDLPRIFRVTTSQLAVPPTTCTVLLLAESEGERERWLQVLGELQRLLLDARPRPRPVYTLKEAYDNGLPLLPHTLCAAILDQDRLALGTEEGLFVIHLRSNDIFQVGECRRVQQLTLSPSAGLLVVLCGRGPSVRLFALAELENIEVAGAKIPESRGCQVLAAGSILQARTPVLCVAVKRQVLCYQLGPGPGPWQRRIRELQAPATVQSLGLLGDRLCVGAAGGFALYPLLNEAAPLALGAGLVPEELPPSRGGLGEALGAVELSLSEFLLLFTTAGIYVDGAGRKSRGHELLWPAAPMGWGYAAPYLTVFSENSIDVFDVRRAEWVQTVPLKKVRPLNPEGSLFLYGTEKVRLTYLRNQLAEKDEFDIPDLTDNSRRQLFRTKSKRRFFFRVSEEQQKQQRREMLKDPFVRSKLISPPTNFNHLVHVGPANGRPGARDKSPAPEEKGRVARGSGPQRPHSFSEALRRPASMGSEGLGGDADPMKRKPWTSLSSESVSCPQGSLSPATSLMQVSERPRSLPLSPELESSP
# [3] = target: Cyclin-dependent kinase 3 (Homo sapiens) (UniProt Q00526); test: Competitive binding affinity to CDK3 (unknown origin) at 10 uM in presence of ATP relative to control
# Chain of Cyclin-dependent kinase 3 (Homo sapiens) (Q00526 whole entry, looked up): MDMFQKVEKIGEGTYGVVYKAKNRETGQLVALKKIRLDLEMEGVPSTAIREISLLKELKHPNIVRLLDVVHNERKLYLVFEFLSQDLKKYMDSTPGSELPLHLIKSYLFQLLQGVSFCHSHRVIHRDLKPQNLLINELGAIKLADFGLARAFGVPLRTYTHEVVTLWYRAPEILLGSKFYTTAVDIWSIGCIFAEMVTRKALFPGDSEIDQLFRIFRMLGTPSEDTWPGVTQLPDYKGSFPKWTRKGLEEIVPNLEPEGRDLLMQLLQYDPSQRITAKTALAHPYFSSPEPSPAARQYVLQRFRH
# [4] = target: T1, cGMP-dependent protein kinase 2 (Homo sapiens) (UniProt Q13237); test: Competitive binding affinity to PRKG2 (unknown origin) at 10 uM in presence of ATP relative to control
# T1 sequence (whole entry): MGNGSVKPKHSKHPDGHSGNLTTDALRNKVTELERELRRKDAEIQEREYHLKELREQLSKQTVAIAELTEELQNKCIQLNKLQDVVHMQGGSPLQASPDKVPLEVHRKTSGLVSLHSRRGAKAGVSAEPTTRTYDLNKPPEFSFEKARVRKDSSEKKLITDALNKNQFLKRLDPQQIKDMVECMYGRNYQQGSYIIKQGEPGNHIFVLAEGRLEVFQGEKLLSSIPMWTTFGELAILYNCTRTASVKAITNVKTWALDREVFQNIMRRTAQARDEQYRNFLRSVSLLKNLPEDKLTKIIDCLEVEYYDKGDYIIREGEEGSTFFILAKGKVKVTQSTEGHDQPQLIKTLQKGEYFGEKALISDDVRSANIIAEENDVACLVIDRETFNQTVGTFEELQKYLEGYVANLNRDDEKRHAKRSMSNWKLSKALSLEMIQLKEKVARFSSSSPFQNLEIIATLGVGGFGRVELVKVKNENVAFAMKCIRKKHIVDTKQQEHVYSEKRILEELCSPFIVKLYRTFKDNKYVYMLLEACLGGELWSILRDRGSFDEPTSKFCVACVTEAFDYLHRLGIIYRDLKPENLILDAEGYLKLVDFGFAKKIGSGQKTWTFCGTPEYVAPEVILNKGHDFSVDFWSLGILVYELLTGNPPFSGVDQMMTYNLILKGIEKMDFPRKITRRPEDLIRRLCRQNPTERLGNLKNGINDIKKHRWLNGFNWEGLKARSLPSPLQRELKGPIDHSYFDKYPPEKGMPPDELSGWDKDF
# [5] = target: T2, cGMP-dependent protein kinase 1 (Homo sapiens) (UniProt Q13976); test: Competitive binding affinity to PRKG1 (unknown origin) at 10 uM in presence of ATP relative to control
# T2 sequence (whole entry): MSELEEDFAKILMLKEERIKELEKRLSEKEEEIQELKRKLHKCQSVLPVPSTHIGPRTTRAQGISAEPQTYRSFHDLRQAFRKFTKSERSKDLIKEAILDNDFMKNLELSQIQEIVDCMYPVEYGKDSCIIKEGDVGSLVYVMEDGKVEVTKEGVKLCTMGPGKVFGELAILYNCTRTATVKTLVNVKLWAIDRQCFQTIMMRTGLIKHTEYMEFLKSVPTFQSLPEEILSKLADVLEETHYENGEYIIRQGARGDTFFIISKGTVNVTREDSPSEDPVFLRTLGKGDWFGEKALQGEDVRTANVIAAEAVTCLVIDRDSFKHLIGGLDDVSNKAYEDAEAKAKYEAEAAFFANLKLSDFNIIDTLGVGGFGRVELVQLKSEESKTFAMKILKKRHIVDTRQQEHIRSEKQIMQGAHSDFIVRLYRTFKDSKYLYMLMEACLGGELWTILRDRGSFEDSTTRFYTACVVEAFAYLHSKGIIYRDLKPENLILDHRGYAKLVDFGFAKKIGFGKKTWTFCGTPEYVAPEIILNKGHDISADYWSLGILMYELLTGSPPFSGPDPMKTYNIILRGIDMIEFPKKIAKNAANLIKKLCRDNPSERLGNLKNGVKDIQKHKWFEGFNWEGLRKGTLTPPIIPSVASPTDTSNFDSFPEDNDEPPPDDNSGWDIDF
# [6] = target: T3, Serine/threonine-protein kinase NLK (Homo sapiens) (UniProt Q9UBE8); test: Competitive binding affinity to NLK (unknown origin) at 10 uM in presence of ATP relative to control
# T3 sequence (whole entry): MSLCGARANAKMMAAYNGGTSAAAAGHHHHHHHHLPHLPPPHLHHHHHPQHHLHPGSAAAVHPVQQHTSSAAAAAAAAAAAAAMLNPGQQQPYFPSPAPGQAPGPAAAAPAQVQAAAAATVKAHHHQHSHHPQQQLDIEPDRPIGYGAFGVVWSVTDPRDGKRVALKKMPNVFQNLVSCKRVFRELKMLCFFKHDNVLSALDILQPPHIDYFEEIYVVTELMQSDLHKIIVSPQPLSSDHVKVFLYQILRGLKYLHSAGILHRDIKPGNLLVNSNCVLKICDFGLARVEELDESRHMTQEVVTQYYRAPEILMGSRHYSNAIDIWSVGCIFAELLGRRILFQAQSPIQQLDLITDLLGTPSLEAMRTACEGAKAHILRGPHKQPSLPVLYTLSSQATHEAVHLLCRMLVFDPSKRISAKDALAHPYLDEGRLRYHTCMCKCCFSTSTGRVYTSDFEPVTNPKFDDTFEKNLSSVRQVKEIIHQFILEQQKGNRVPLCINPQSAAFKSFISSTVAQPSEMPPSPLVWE
# Chain of Epidermal growth factor receptor (Homo sapiens), P00533 [L861Q] (P00533 whole entry L861Q): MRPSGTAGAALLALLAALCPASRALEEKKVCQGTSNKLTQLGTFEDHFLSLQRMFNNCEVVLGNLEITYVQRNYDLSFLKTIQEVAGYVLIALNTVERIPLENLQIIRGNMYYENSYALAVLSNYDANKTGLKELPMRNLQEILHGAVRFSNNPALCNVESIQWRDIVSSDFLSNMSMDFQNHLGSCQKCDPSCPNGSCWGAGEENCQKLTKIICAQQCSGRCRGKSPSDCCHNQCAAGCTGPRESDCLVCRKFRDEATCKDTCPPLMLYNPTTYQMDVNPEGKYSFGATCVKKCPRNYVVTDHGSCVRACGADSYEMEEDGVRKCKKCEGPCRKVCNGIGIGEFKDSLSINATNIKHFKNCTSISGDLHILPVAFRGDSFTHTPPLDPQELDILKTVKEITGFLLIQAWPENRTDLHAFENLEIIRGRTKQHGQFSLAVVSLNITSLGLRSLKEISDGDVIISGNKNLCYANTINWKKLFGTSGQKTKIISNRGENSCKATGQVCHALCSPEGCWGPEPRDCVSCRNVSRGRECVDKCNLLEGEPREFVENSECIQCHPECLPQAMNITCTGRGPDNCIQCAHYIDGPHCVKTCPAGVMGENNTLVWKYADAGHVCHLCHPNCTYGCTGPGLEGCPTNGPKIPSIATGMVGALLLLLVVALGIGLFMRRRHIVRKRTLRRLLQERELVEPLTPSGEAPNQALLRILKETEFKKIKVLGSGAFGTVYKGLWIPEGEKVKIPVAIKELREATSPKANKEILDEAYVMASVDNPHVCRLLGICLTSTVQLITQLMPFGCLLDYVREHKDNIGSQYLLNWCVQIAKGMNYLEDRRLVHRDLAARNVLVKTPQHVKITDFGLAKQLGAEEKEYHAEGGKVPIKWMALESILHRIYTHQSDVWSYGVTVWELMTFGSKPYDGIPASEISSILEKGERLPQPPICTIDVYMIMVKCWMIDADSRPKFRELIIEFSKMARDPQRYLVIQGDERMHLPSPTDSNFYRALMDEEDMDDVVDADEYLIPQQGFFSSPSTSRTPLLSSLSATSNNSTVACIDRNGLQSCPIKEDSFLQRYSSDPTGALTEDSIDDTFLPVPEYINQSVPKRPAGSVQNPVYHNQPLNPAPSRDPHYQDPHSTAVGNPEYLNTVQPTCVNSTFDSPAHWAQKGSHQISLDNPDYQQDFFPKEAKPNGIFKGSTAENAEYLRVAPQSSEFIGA
Structure (SMILES),inhibition [1] [%],inhibition [2] [%],inhibition [3] [%],inhibition [4] [%],inhibition [5] [%],inhibition [6] [%]
O[C@H]1CC[C@H](Nc2nccc(-n3ccc4ccccc43)n2)CC1,< 50,< 50,< 50,< 50,< 50,< 50
O[C@H]1CC[C@H](Nc2nccc(-n3nnc4ccccc43)n2)CC1,< 50,< 50,75,< 50,< 50,< 50
O[C@H]1CC[C@H](Nc2nccc(-n3ncc4ccccc43)n2)CC1,< 50,< 50,< 50,< 50,< 50,< 50
O[C@H]1CC[C@H](Nc2nccc(-c3n[nH]c4ccccc34)n2)CC1,< 50,,,< 50,< 50,90

# Reference: ChEMBL document CHEMBL2424622, “Development of amino-pyrimidine inhibitors of c-Jun N-terminal kinase (JNK): kinase profiling guided optimization of a 1,2,3-benzotriazole lead” (Bioorg Med Chem Lett, 2013)
